Measurements from different studies.
Lines come from different studies, so protocols differ.
Target: Tyrosine-protein kinase FRK (FRK, Homo sapiens, UniProt P42685)

Compound | test | setting | remaining binding [%]
O=C(c1ccc(Nc2ncc(Cl)c(-c3cc4ccccc4s3)n2)cc1)N1CCC(N2CCCC2)CC1 | binding, competition with immobilised ligand | 1 µM | 90
CNC(=O)Nc1ccc2c(c1)[C@@]1(CC2)OC(=O)N(CC(=O)N(Cc2ccc(F)cc2)[C@@H](C)C(F)(F)F)C1=O | cell-free assay, competition with immobilised ligand | 1 µM | 95
N[C@@H]1CCN(c2nccc(-c3cnn4ncccc34)n2)C1 | binding | 1 µM | 97
O=C(Nc1cnc(Oc2ccc(F)cc2)nc1)N1CCc2ncccc2[C@@H]1c1ccc(F)cc1 | cell-free assay, competition with immobilised ligand | 1 µM | 98
C[C@H]1CCN(c2nccc(-c3cnn4ncccc34)n2)C1 | binding | 1 µM | 100
O=C(NCCCN1CCOCC1)c1ccc(Nc2nccc(-c3cc4ccccc4s3)n2)cc1 | binding, competition with immobilised ligand | 1 µM | 99
CS(=O)(=O)N1CCCC(NC(=O)[C@H](CCC2CCCCC2)NC(=O)c2ccc(CNc3ncnc4c3nnn4-c3ccccc3)cc2)C1 (stereo partly shown) | cell-free assay, competition with immobilised ligand | 0.1 µM | 60
FC(F)(F)Oc1cccc(-c2cnc3ccc(-c4ccncc4)nn23)c1 | cell-free assay, competition with immobilised ligand | 5 µM | 59
COc1ccc2c(c1)O[C@@H](c1ccc(OC)c(OC)c1)C[C@H]2NC(=O)C1(c2ccc3c(c2)OC(F)(F)O3)CC1 | cell-free assay, competition with immobilised ligand | 1 µM | 100
CN(CCCC(F)(F)F)c1nccc(-c2cnn3ncccc23)n1 | binding | 1 µM | 93
O=C(NCCCN1CCOCC1)c1ccc(Nc2ncc(Cl)c(-c3ccc(Cl)s3)n2)cc1 | binding, competition with immobilised ligand | 1 µM | 100
Nc1ncc2c(n1)-c1c([nH]c3ccc(C#CC4CC4)cc13)CCCC2 | binding, competition with immobilised ligand | 1 µM | 95
C[C@@H](c1cccc(C#N)c1)n1cc(Cl)cc(C(N)=O)c1=N | cell-free assay, competition with immobilised ligand | 1 µM | 100
CNC(=O)[C@@H]1CC[C@@H](n2c(-c3ccc4cnccc4c3)nc3ccc(C(=O)NCc4cccc(C(N)=O)c4)cc32)C1 | binding, competition with immobilised ligand | 1 µM | 100
CN(C)c1nccc(-c2cnn3ncccc23)n1 | binding, competition with immobilised ligand | 1 µM | 100
N#Cc1ccc(Nc2ccc3[nH]c(=O)[nH]c3c2)c(Cl)c1 | cell-free assay, competition with immobilised ligand | 1 µM | 73
COc1ncc2cc3ccccc3nc2c1C#N | cell-free assay, competition with immobilised ligand | 5 µM | 99
O=C(NCC1CCOCC1)c1n[nH]cc1NC(=O)c1c(F)cccc1F | binding, competition with immobilised ligand | 1 µM | 100
Cc1cnn2ncc(-c3ccnc(N(C)C)n3)c2c1 | binding, competition with immobilised ligand | 1 µM | 100
C[C@@H](c1ccc(-n2cnc3c(N)ncnc32)cc1)N1CCc2nn(C)c(Cc3ccccc3)c2C1=O | binding, competition with immobilised ligand | 0.1 µM | 91
COc1ccnn2ncc(-c3ccnc(N(C)C)n3)c12 | binding | 1 µM | 92
CO[C@@H](C)c1c(Nc2ccc([C@H](N(C)C(=O)C3CCS(=O)(=O)CC3)C(F)(F)F)cc2)cnc2cc(Cl)nn12 | cell-free assay, competition with immobilised ligand | 1 µM | 80
